Assay results from different studies.
Target: MAP kinase-activated protein kinase 5 (MAPKAPK5, Homo sapiens, UniProt Q8IW41)
Residues used in one study (Q8IW41 1-473): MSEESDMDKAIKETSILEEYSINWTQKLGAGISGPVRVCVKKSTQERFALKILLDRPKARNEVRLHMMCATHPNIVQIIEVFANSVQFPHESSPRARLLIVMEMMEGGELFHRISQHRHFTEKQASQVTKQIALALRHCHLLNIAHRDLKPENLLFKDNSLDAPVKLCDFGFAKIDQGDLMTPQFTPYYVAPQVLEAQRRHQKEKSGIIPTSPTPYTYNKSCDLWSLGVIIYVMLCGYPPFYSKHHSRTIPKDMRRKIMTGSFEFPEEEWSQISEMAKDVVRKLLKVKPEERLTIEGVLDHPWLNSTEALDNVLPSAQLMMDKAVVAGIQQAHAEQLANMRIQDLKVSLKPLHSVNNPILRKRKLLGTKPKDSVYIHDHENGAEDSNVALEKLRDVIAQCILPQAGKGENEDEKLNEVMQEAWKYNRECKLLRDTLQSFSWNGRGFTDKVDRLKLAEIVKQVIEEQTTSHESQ

The inhibition of `C#Cc1n[nH]c2c(-c3cn(C(C)c4ccccn4)c(=O)[nH]c3=O)cc(F)cc12` (centres unmarked) is reported as 5.8% (enzyme activity; inhibitor; 1 µM).
For `O=c1[nH]c2ccccc2n1C1CCN(Cc2ccc(-c3[nH]c4cc5ncnc5cc4nc3-c3ccccc3)cc2)CC1`, the remaining signal was 97.4% (cell-free assay; 0.5 µM).
With `Nc1ncc(-c2nc(N3CCOCC3)nc(N3CCOCC3)n2)c(C(F)F)n1` the remaining binding was 72% (binding; competition with immobilised ligand; 10 µM).
The inhibition of `COc1cc(Nc2ncc(F)c(Nc3ccc4c(n3)NC(=O)C(C)(C)O4)n2)cc(OC)c1OC` is reported as 19% (binding; competition with immobilised ligand; 10 µM).
With `N#CC1(c2ccccn2)CCN(Cc2cc(C(=O)O)c(=O)n3ccccc23)CC1` the remaining binding was 56% (cell-free assay; competition with immobilised ligand; 1 µM).
For `Cn1cc(-c2cc(F)cc(N3CCn4c(cc5c4CCCC5)C3=O)c2CO)cc(Nc2ccc(N3CCN(C4COC4)CC3)cn2)c1=O`, the inhibition was 9% (enzyme activity; inhibitor; 0.1 µM).
With `CC(C)(C)c1cc(C=C(C#N)C#N)cc(Br)c1O` the remaining activity was 97.4% (enzyme activity; inhibitor; 0.5 µM).
`Cn1cc(-c2cccc(N3CCc4c(sc5c4CC(C)(C)C5)C3=O)c2CO)cc(Nc2ccncn2)c1=O` gave an inhibition of 3% (enzyme activity; inhibitor; 1 µM).
`COc1ncccc1-c1cnn2ccc(N3CCN(C(=O)OC(C)C)CC3)nc12` has a remaining binding of 100% (binding; competition with immobilised ligand; 1 µM).
With `C#Cc1n[nH]c2c(-c3cn([C@@H](C)c4ccccc4)c(=O)[nH]c3=O)cc(F)cc12` the inhibition was 1.8% (enzyme activity; inhibitor; 0.1 µM).
For `Cn1cncc1[C@](O)(COc1ccc(C#N)cc1-c1ccc(OC(F)(F)F)cc1)c1ccc(C#N)cc1`, the remaining binding was 90% (cell-free assay; competition with immobilised ligand; 1 µM).
